# Legend:
# Candida albicans [1] = assay: Antifungal activity against Candida albicans ATCC 76615 after 48 hrs by disc diffusion method; format: functional; conditions: ATCC 76615, 48 h
# How it was run: (§1)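 Disc diffusion on modified Sabouraud-chloramphenicol agar (1% peptone, 2% glucose, […]), compounds as sterile-water stocks; fluconazole and polyoxin B positive controls; MIC (mg/L) recorded after 48 h at 37 °C.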
# Cryptococcus neoformans = assay: Antifungal activity against Cryptococcus neoformans after 48 hrs by disc diffusion method; format: functional; how it was run: as §1
# Aspergillus flavus [2] = assay: Antifungal activity against Aspergillus flavus after 48 hrs by disc diffusion method; format: functional; how it was run: as §1
# Staphylococcus aureus [3] = assay: Antibacterial activity against Staphylococcus aureus ATCC 25923 after overnight incubation by disc diffusion method; format: functional
# How it was run: (§2)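 Agar disc diffusion on beef extract–peptone medium (1% peptone, 0.3% beef extract, 0.5% NaCl, […]), compounds dissolved in sterile water; streptomycin sulfate positive control; plates incubated overnight at 37 °C, then MIC recorded (mg/L).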
# Bacillus spizizenii = assay: Antibacterial activity against Bacillus subtilis ATCC 6633 after overnight incubation by disc diffusion method; format: functional; how it was run: as §2
# Staphylococcus aureus [4] = assay: Antibacterial activity against methicillin-resistant Staphylococcus aureus N315 after overnight incubation by disc diffusion method; format: functional
# How it was run: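 Disc diffusion on beef extract-peptone agar (1% peptone, 0.3% beef extract, 0.5% NaCl, […]); compounds dissolved in sterile water; streptomycin sulfate positive control; plates incubated overnight at 37 °C, then MIC (mg/L) recorded.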
# Bacillus = assay: Antibacterial activity against Bacillus proteus after overnight incubation by disc diffusion method; format: functional; how it was run: as §2
# Escherichia coli = assay: Antibacterial activity against Escherichia coli JM 109 after overnight incubation by disc diffusion method; format: functional; how it was run: as §2
# Pseudomonas aeruginosa = assay: Antibacterial activity against Pseudomonas aeruginosa CR56 after overnight incubation by disc diffusion method; format: functional; how it was run: as §2
# [5] = Inhibition of Saccharomyces cerevisiae CGMCC 2.145 chitin synthase assessed as UDP-GlcNAc conversion to chitin after 45 mins by ELISA
# How it was run: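 Enzyme prepared from S. cerevisiae cells sonicated at 4 °C in 50 mM Tris–HCl pH 7.0 with protease inhibitors and PMSF; 55,000 g membrane pellet used. Wells hold UDP-GlcNAc plus 320 mM GlcNAc, compound in Tris buffer (final DMSO below 3%), 45 min at 37 °C. Chitin detected with HRP–wheat germ agglutinin, TMB read at 450 nm against a chitin standard curve; IC50 derived.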
# Candida albicans [6] = assay: Ratio of fluconazole MIC to compound MIC for Candida albicans ATCC 76615; format: functional
# Candida albicans [7] = assay: Ratio of polyoxin B MIC to compound MIC for Candida albicans ATCC 76615; format: functional
# Aspergillus flavus [8] = assay: Ratio of polyoxin B MIC to compound MIC for Aspergillus flavus; format: functional
# Aspergillus flavus [9] = assay: Ratio of fluconazole MIC to compound MIC for Aspergillus flavus; format: functional
SMILES,MIC (Candida albicans [1]) [µg/mL],MIC (Cryptococcus neoformans) [µg/mL],MIC (Aspergillus flavus [2]) [µg/mL],MIC (Staphylococcus aureus [3]) [µg/mL],MIC (Bacillus spizizenii) [µg/mL],MIC (Staphylococcus aureus [4]) [µg/mL],MIC (Bacillus) [µg/mL],MIC (Escherichia coli) [µg/mL],MIC (Pseudomonas aeruginosa) [µg/mL],IC50 [5] [µM],Ratio (Candida albicans [6]),Ratio (Candida albicans [7]),Ratio (Aspergillus flavus [8]),Ratio (Aspergillus flavus [9])
CCCN(CCC)C(=O)CN(C)CC(O)Cn1c(=O)c2ccccc2n(C)c1=O.Cl (configuration not stated),> 512,16,32,≥ 512,≥ 512,≥ 512,≥ 512,≥ 512,≥ 512,390,,,,
COc1ccc(NC(=O)CN(C)CC(O)Cn2c(=O)c3ccccc3n(C)c2=O)cc1.Cl (configuration not stated),16,128,16,≥ 512,≥ 512,≥ 512,≥ 512,≥ 512,≥ 512,180,,,,
CN(CC(=O)NCc1ccccc1)CC(O)Cn1c(=O)c2ccccc2n(C)c1=O.Cl (configuration not stated),32,64,32,≥ 512,≥ 512,≥ 512,≥ 512,≥ 512,≥ 512,130,,,,
Cc1ccc(NC(=O)CN(C)CC(O)Cn2c(=O)c3ccccc3n(C)c2=O)cc1.Cl (configuration not stated),32,2,32,≥ 512,≥ 512,≥ 512,≥ 512,≥ 512,≥ 512,80,,,,
CN(CC(=O)Nc1ccccc1Cl)CC(O)Cn1c(=O)c2ccccc2n(C)c1=O.Cl (configuration not stated),64,2,32,≥ 512,≥ 512,≥ 512,≥ 512,≥ 512,≥ 512,260,,,,
CN(CC(=O)Nc1ccc(Cl)cc1)CC(O)Cn1c(=O)c2ccccc2n(C)c1=O.Cl (configuration not stated),16,2,128,≥ 512,≥ 512,≥ 512,≥ 512,≥ 512,≥ 512,160,,,,
CN(CC(=O)Nc1ccc(C(F)(F)F)cc1)CC(O)Cn1c(=O)c2ccccc2n(C)c1=O.Cl (configuration not stated),32,32,8,≥ 512,≥ 512,≥ 512,≥ 512,≥ 512,≥ 512,110,,,,
CN(CC(=O)Nc1cccc([N+](=O)[O-])c1)CC(O)Cn1c(=O)c2ccccc2n(C)c1=O.Cl (configuration not stated),4,8,4,≥ 512,≥ 512,≥ 512,≥ 512,≥ 512,≥ 512,240,8,4,8,16
CN(CC(=O)Nc1ccccc1[N+](=O)[O-])CC(O)Cn1c(=O)c2ccccc2n(C)c1=O.Cl (configuration not stated),> 512,32,64,≥ 512,≥ 512,≥ 512,≥ 512,≥ 512,≥ 512,210,,,,
CN(CC(=O)NCc1ccc(Cl)cc1)CC(O)Cn1c(=O)c2ccccc2n(C)c1=O.Cl (configuration not stated),32,64,64,≥ 512,≥ 512,≥ 512,≥ 512,≥ 512,≥ 512,> 750,,,,
CN(CC(=O)NC(C)(C)C)CC(O)Cn1c(=O)c2ccccc2n(C)c1=O.Cl (configuration not stated),> 512,128,64,≥ 512,≥ 512,≥ 512,≥ 512,≥ 512,≥ 512,140,,,,
CN(CC(=O)Nc1ccc(CC#N)cc1)CC(O)Cn1c(=O)c2ccccc2n(C)c1=O.Cl (configuration not stated),4,4,8,≥ 512,≥ 512,≥ 512,≥ 512,≥ 512,≥ 512,120,8,4,,
COC(=O)c1ccccc1NC(=O)CN(C)CC(O)Cn1c(=O)c2ccccc2n(C)c1=O.Cl (configuration not stated),32,2,4,≥ 512,≥ 512,≥ 512,≥ 512,≥ 512,≥ 512,170,,,8,16
CN(CC(=O)Nc1ccccc1)CC(O)Cn1c(=O)c2ccccc2n(C)c1=O.Cl (configuration not stated),32,64,> 512,≥ 512,≥ 512,≥ 512,≥ 512,≥ 512,≥ 512,> 750,,,,
CN(CC(=O)Nc1ccc([N+](=O)[O-])cc1)CC(O)Cn1c(=O)c2ccccc2n(C)c1=O.Cl (configuration not stated),> 512,64,64,≥ 512,≥ 512,≥ 512,≥ 512,≥ 512,≥ 512,> 750,,,,
CN(CC(=O)N(Cc1ccccc1)Cc1ccccc1)CC(O)Cn1c(=O)c2ccccc2n(C)c1=O.Cl (configuration not stated),64,2,4,≥ 512,≥ 512,≥ 512,≥ 512,≥ 512,≥ 512,160,,,8,16
CN(CC(=O)N(C)c1ccccc1)CC(O)Cn1c(=O)c2ccccc2n(C)c1=O.Cl (configuration not stated),64,8,256,≥ 512,≥ 512,≥ 512,≥ 512,≥ 512,≥ 512,320,,,,
CCN(CC)C(=O)CN(C)CC(O)Cn1c(=O)c2ccccc2n(C)c1=O.Cl (configuration not stated),64,16,8,≥ 512,≥ 512,≥ 512,≥ 512,≥ 512,≥ 512,340,,,,
CN(CC(=O)N1CCCCC1)CC(O)Cn1c(=O)c2ccccc2n(C)c1=O.Cl (configuration not stated),32,512,,≥ 512,≥ 512,≥ 512,≥ 512,≥ 512,≥ 512,> 750,,,,
OC(Cn1cncn1)(Cn1cncn1)c1ccc(F)cc1F [FLUCONAZOLE],32,2,64,,,,,,,,,,,
NC(=O)OC[C@H](O)[C@@H](O)[C@H](N)C(=O)N[C@H](C(=O)O)[C@H]1O[C@@H](n2cc(CO)c(=O)[nH]c2=O)[C@H](O)[C@@H]1O [POLYOXIN B],16,4,32,,,,,,,180,,,,
CN[C@@H]1[C@H](O[C@H]2[C@H](O[C@H]3[C@H](O)[C@@H](O)[C@H](N=C(N)N)[C@@H](O)[C@@H]3N=C(N)N)O[C@@H](C)[C@]2(O)C=O)O[C@@H](CO)[C@H](O)[C@H]1O.CN[C@@H]1[C@H](O[C@H]2[C@H](O[C@H]3[C@H](O)[C@@H](O)[C@H](N=C(N)N)[C@@H](O)[C@@H]3N=C(N)N)O[C@@H](C)[C@]2(O)C=O)O[C@@H](CO)[C@H](O)[C@H]1O.O=S(=O)(O)O.O=S(=O)(O)O.O=S(=O)(O)O [STREPTOMYCIN SULFATE],,,,64,64,64,64,64,64,,,,,

# From ChEMBL document CHEMBL3286331, “Design, synthesis and evaluation of novel quinazoline-2,4-dione derivatives as chitin synthase inhibitors and antifungal agents” (Bioorg Med Chem, 2014)
